This is an account of results in ChEMBL document CHEMBL3875209, “Synthesis and biological evaluation of cis-restricted triazole/tetrazole mimics of combretastatin-benzothiazole hybrids as tubulin polymerization inhibitors and apoptosis inducers” (Bioorg Med Chem, 2017).

Common to all, as to format: functional, cell-based
A short description of test [1]: Antiproliferative activity against human DU145 cells after 48 hrs by MTT assay. The settings on record: DU-145, 48 h. A digest of the protocol: (§1)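 MTT assay. Cells seeded in DMEM with 10% FBS and left 24 h at 37 °C in CO2 before compound treatment for 48 h. MTT (5 mg/mL stock) added for 4 h, formazan dissolved in DMSO, absorbance read at 570 nm. IC50 taken as the mean of three independent experiments.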
(Tetrazolium dyes change colour on reduction, which living cells bring about.)

Test [2] in a line: Antiproliferative activity against human HeLa cells after 48 hrs by MTT assay. In outline:
as §1

A short description of test [3]: Antiproliferative activity against human A549 cells after 48 hrs by MTT assay. The settings on record: A549, 48 h. In outline:
as §1

Test [4] is described as follows: Antiproliferative activity against human HepG2 cells after 48 hrs by MTT assay. The settings on record: HepG2, 48 h. A digest of the protocol:
as §1

Test [5] in a line: Antiproliferative activity against human MCF7 cells after 48 hrs by MTT assay. The settings on record: MCF7, 48 h. A digest of the protocol:
as §1

Molecules are shown by their SMILES.

On to `COc1cc(OC)c2sc(-c3ccc(-n4nnnc4-c4cc(OC)c(OC)c(OC)c4)c(C)c3)nc2c1`, for which the 50% inhibitory concentration (IC50) (as a rule, the point on the concentration scale where inhibition reaches its midpoint) stood at 11.7 µM in test [1]; 8.7 µM in test [2]; 5.38 µM in test [3]; 9.74 µM in test [4]; 17.2 µM in test [5].

Turning to `COc1cc(OC)c2sc(-c3ccc(-n4cc(-c5cc(OC)c(OC)c(OC)c5)nn4)c(C)c3)nc2c1`, the half-inhibitory concentration (IC50) in test [1] was determined as 10.2 µM; in test [2], 8.12 µM; in test [3], 7.76 µM; in test [4], 15.5 µM; in test [5] it was 18.8 µM.

On to `COc1cc(-c2nncn2-c2ccc(-c3nc4cc(OC)c(OC)c(OC)c4s3)cc2C)cc(OC)c1OC`, for which the IC50 was 0.7 µM in test [1]; 0.21 µM in test [2]; 0.23 µM in test [3]; 1.25 µM in test [4]; 2.99 µM in test [5].

In the case of `COc1cc(OC)c2sc(-c3ccc(-n4cnnc4-c4cc(OC)c(OC)c(OC)c4)cc3)nc2c1`, the IC50 turned out to be 11.8 µM in test [1]; 4.13 µM in test [2]; 5.04 µM in test [3]; 9.65 µM in test [4]; 8.21 µM in test [5].

With `COc1cc(-c2nc3ccc(F)cc3s2)ccc1-n1cnnc1-c1cc(OC)c(OC)c(OC)c1`, the half-maximal inhibitory concentration (IC50) in test [1] worked out at 7.58 µM; in test [2] it was 2.81 µM; in test [3] it was 1.22 µM; in test [4], 2.75 µM; in test [5] it was 2.49 µM.

In the case of `COc1cc(OC)c2sc(-c3ccc(-n4cc(-c5cc(OC)c(OC)c(OC)c5)nn4)cc3)nc2c1`, the IC50 in test [1] was determined as 9.33 µM; in test [2] it was 9.05 µM; in test [3], 7.61 µM; in test [4], 17.4 µM; in test [5], 19.9 µM.

As to `COc1cc(OC)c2sc(-c3ccc(-n4nnnc4-c4cc(OC)c(OC)c(OC)c4)cc3)nc2c1`, the concentration for half-maximal inhibition (IC50) stood at 19.9 µM in test [1]; 10.2 µM in test [2]; 7.24 µM in test [3]; 22.4 µM in test [4]; 31.6 µM in test [5].

Consider `COc1ccc2nc(-c3ccc(-n4nnnc4-c4cc(OC)c(OC)c(OC)c4)c(OC)c3)sc2c1`, for which the concentration for half-maximal inhibition (IC50) in test [1] worked out at 5.67 µM; in test [2] it was 4.56 µM; in test [3] it was 2.25 µM; in test [4], 1.67 µM; in test [5], 3.45 µM.

For `COc1cc(-c2cn(-c3ccc(-c4nc5ccc(F)cc5s4)cc3C)nn2)cc(OC)c1OC`, the IC50 in test [1] came out at 7.33 µM; in test [2] it was 6.76 µM; in test [3] it was 3.38 µM; in test [4] it was 8.05 µM; in test [5], 10.8 µM.

As for `COc1cc(-c2nnnn2-c2ccc(-c3nc4cc(OC)c(OC)c(OC)c4s3)cc2)cc(OC)c1OC`, the 50% inhibitory concentration (IC50) in test [1] stood at 7.24 µM; in test [2], 6.16 µM; in test [3] it was 3.54 µM; in test [4], 8.51 µM; in test [5] it was 8.68 µM.

Take `COc1ccc2nc(-c3ccc(-n4cc(-c5cc(OC)c(OC)c(OC)c5)nn4)c(OC)c3)sc2c1`: the 50% inhibitory concentration (IC50) in test [1] worked out at 18.6 µM; in test [2] it was 11.1 µM; in test [3], 10.7 µM; in test [4], 16.4 µM; in test [5], 15.5 µM.

Turning to `COc1cc(-c2nc3cc(OC)c(OC)c(OC)c3s2)ccc1-n1cnnc1-c1cc(OC)c(OC)c(OC)c1`, the half-maximal inhibitory concentration (IC50) in test [1] was 11.5 µM; in test [2], 5.51 µM; in test [3], 3.46 µM; in test [4], 7.41 µM; in test [5], 10.5 µM.

Regarding `COc1ccc2nc(-c3ccc(-n4cc(-c5cc(OC)c(OC)c(OC)c5)nn4)cc3)sc2c1`, the IC50 in test [1] amounted to 12.3 µM; in test [2] it was 11.5 µM; in test [3], 6.3 µM; in test [4], 12.4 µM; in test [5], 22.9 µM.

Take `COc1cc(-c2nnnn2-c2ccc(-c3nc4cc(OC)c(OC)c(OC)c4s3)cc2C)cc(OC)c1OC`: the IC50 worked out at 14.8 µM in test [1]; 9.81 µM in test [2]; 7.41 µM in test [3]; 23.4 µM in test [4]; 17.5 µM in test [5].

Regarding `COc1cc(-c2nc3ccc(F)cc3s2)ccc1-n1cc(-c2cc(OC)c(OC)c(OC)c2)nn1`, the IC50 amounted to 14.2 µM in test [1]; 10.1 µM in test [2]; 6.02 µM in test [3]; 13.9 µM in test [4]; 16.1 µM in test [5].

For `COc1cc(OC)c2sc(-c3ccc(-n4cnnc4-c4cc(OC)c(OC)c(OC)c4)c(C)c3)nc2c1`, the IC50 stood at 1.04 µM in test [1]; 0.93 µM in test [2]; 0.26 µM in test [3]; 2.54 µM in test [4]; 5.35 µM in test [5].

Take `COc1cc(-c2nncn2-c2ccc(-c3nc4cc(OC)c(OC)c(OC)c4s3)cc2)cc(OC)c1OC`: the IC50 in test [1] was found to be 0.46 µM; in test [2], 0.21 µM; in test [3], 0.091 µM; in test [4], 1.27 µM; in test [5] it was 3.15 µM.

Take `COc1cc(-c2cn(-c3ccc(-c4nc5ccc(F)cc5s4)cc3)nn2)cc(OC)c1OC`: the IC50 amounted to 8.12 µM in test [1]; 3.46 µM in test [2]; 1.41 µM in test [3]; 7.76 µM in test [4]; 10.7 µM in test [5].

In the case of `COc1cc(OC)c2sc(-c3ccc(-n4cnnc4-c4cc(OC)c(OC)c(OC)c4)c(OC)c3)nc2c1`, the concentration for half-maximal inhibition (IC50) in test [1] turned out to be 10.2 µM; in test [2], 6.45 µM; in test [3], 7.24 µM; in test [4], 9.2 µM; in test [5] it was 8.57 µM.

On to `COc1cc(-c2nnnn2-c2ccc(-c3nc4ccc(F)cc4s3)cc2C)cc(OC)c1OC`, for which the IC50 in test [1] turned out to be 1.14 µM; in test [2] it was 0.97 µM; in test [3], 0.24 µM; in test [4], 1.69 µM; in test [5] it was 3.23 µM.

For `COc1cc(-c2nc3cc(OC)c(OC)c(OC)c3s2)ccc1-n1cc(-c2cc(OC)c(OC)c(OC)c2)nn1`, the IC50 in test [1] was 15.9 µM; in test [2], 17.8 µM; in test [3], 11 µM; in test [4], 29.9 µM; in test [5] it was 27.8 µM.

On to `COc1cc(-c2cn(-c3ccc(-c4nc5cc(OC)c(OC)c(OC)c5s4)cc3)nn2)cc(OC)c1OC`, for which the half-maximal inhibitory concentration (IC50) in test [1] worked out at 14.8 µM; in test [2], 11.5 µM; in test [3] it was 8.54 µM; in test [4], 15.5 µM; in test [5], 9.12 µM.

Turning to `COc1ccc2nc(-c3ccc(-n4cc(-c5cc(OC)c(OC)c(OC)c5)nn4)c(C)c3)sc2c1`, the IC50 in test [1] came out at 18.2 µM; in test [2], 13.1 µM; in test [3] it was 15.8 µM; in test [4], 20.1 µM; in test [5], 22 µM.

As to `COc1ccc2nc(-c3ccc(-n4nnnc4-c4cc(OC)c(OC)c(OC)c4)cc3)sc2c1`, the IC50 is 9.12 µM in test [1]; 6.6 µM in test [2]; 3.8 µM in test [3]; 9.05 µM in test [4]; 11.2 µM in test [5].

Consider `COc1cc(-c2nncn2-c2ccc(-c3nc4ccc(F)cc4s3)cc2)cc(OC)c1OC`, for which the IC50 was 8.21 µM in test [1]; 7 µM in test [2]; 6.58 µM in test [3]; 10.4 µM in test [4]; 12.5 µM in test [5].

Take `COc1ccc2nc(-c3ccc(-n4cnnc4-c4cc(OC)c(OC)c(OC)c4)c(OC)c3)sc2c1`: the IC50 in test [1] was found to be 11.6 µM; in test [2] it was 8.76 µM; in test [3], 9.06 µM; in test [4] it was 9.05 µM; in test [5], 14.7 µM.

On to `COc1cc(-c2nc3cc(OC)c(OC)c(OC)c3s2)ccc1-n1nnnc1-c1cc(OC)c(OC)c(OC)c1`, for which the IC50 in test [1] is 10.8 µM; in test [2], 5.79 µM; in test [3], 3.8 µM; in test [4] it was 16 µM; in test [5], 16.6 µM.

With `COc1cc(-c2cn(-c3ccc(-c4nc5cc(OC)c(OC)c(OC)c5s4)cc3C)nn2)cc(OC)c1OC`, the half-inhibitory concentration (IC50) came out at 15.8 µM in test [1]; 11.3 µM in test [2]; 9.77 µM in test [3]; 18.6 µM in test [4]; 20.8 µM in test [5].

For the compound `COc1ccc2nc(-c3ccc(-n4cnnc4-c4cc(OC)c(OC)c(OC)c4)cc3)sc2c1`, the IC50 in test [1] is 11.2 µM; in test [2] it was 10 µM; in test [3] it was 7.24 µM; in test [4], 11.6 µM; in test [5], 9.5 µM.

Consider `COc1ccc2nc(-c3ccc(-n4nnnc4-c4cc(OC)c(OC)c(OC)c4)c(C)c3)sc2c1`, for which the IC50 in test [1] was 15.9 µM; in test [2], 11 µM; in test [3] it was 4.78 µM; in test [4] it was 10.5 µM; in test [5], 12.6 µM.

As to `COc1cc(OC)c2sc(-c3ccc(-n4nnnc4-c4cc(OC)c(OC)c(OC)c4)c(OC)c3)nc2c1`, the IC50 in test [1] stood at 13.5 µM; in test [2], 11.7 µM; in test [3], 9.24 µM; in test [4], 17 µM; in test [5] it was 24.7 µM.

As for `COc1cc(-c2nnnn2-c2ccc(-c3nc4ccc(F)cc4s3)cc2)cc(OC)c1OC`, the IC50 was 4.57 µM in test [1]; 2.23 µM in test [2]; 2.07 µM in test [3]; 7.95 µM in test [4]; 8.57 µM in test [5].

For the compound `COc1cc(-c2nc3ccc(F)cc3s2)ccc1-n1nnnc1-c1cc(OC)c(OC)c(OC)c1`, the IC50 stood at 4.77 µM in test [1]; 4.36 µM in test [2]; 1.38 µM in test [3]; 1.24 µM in test [4]; 1.52 µM in test [5].

Regarding `COc1cc(OC)c2sc(-c3ccc(-n4cc(-c5cc(OC)c(OC)c(OC)c5)nn4)c(OC)c3)nc2c1`, the IC50 in test [1] turned out to be 0.41 µM; in test [2], 0.37 µM; in test [3], 0.24 µM; in test [4] it was 1.47 µM; in test [5], 4.36 µM.
